The test system of one assay is Escherichia coli. Put plainly: Inhibition of Escherichia coli DNA polymerase 1 Klenow fragment at 0.5 mM.
In assay [1] the target is Replicase polyprotein 1ab (Severe acute respiratory syndrome-related coronavirus) (UniProt P0C6X7). As to the kind of experiment: Inhibition of SARS coronavirus nsp12 at 0.5 mM.
Assay [2] relates to Hepatitis C virus. As to the kind of experiment: Inhibition of HCV 1b NS5B Cdelta21 polymerase at 0.25 mM relative to control. The arrangement: species or system Hepatitis C virus subtype 1b. A digest of the protocol: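 His-tagged NS5BCΔ21 (genotype 1b) RdRp assay with compound at 0.25 mM and DMSO constant at 10%. Activity without inhibitor, after subtraction of residual background, set as 100%. Values are the mean of at least three independent measurements.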

Assay [3] deals with Hepatitis C virus. Put plainly: Inhibition of HCV 1b NS5B Cdelta21 polymerase. The arrangement: species or system Hepatitis C virus subtype 1b. A digest of the protocol:
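N-terminal His-tagged NS5B lacking the C-terminal 21 residues (genotype 1b). RdRp activity read as total incorporation of radiolabeled UTP on poly rA/U12. IC50 taken from dose–response curves of 8–12 concentrations, run in duplicate in two independent experiments. DMSO held at 10% in all reactions.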

These results are taken from ChEMBL document CHEMBL1152146, “Non-nucleoside inhibitors of the hepatitis C virus NS5B RNA-dependant RNA polymerase: 2-aryl-3-heteroaryl-1,3-thiazolidin-4-one derivatives” (Bioorg Med Chem Lett, 2008).

Each structure is given as a SMILES string. Bounds are passed on as bounds.

For orientation: inhibition means how much of the control response was suppressed. The low end stands for a response near the control, the high end for a response far below the control. As to `Cc1cc(-c2ccccc2)nc(N2C(=O)CSC2c2c(Cl)cccc2Cl)n1` (stereo not given), the inhibition (in the assay with Escherichia coli; in assay [1]) was less than 50% in each case. For the same molecule, in the assay with Hepatitis C virus [2], 250 µM produced 63.6% inhibition.

In the case of `O=C1CSC(c2c(Br)cccc2Br)N1Cc1cccs1` (stereo not given), the inhibition (with Escherichia coli; in assay [1]) was less than 50% throughout. In the assay on Hepatitis C virus [2], testing at 250 µM gave an inhibition of 62.3%.

The term IC50 denotes the concentration at which inhibition is half-maximal. High values mean weaker potency in that assay, low ones greater potency in that assay. Regarding `O=C1CCSC(c2c(Cl)cccc2Cl)N1Cc1ccco1` (stereo not given), the inhibition (in the assay on Escherichia coli; in assay [1]) was less than 50% throughout. In addition, in the assay with Hepatitis C virus [2], the inhibition at 250 µM was found to be 94.2%. Besides, it took 52.6 µM to reach half-maximal inhibition in the assay with Hepatitis C virus [3] (IC50).

With `CC1SC(c2c(Cl)cccc2Cl)N(Cc2ccco2)C1=O` (stereo not given), the inhibition (in the assay on Escherichia coli; in assay [1]) was less than 50% in each case. The molecule also showed an inhibition at 250 µM with Hepatitis C virus [2] of 97.8%. For the same molecule, in the assay on Hepatitis C virus [3], the IC50 stood at 32.2 µM.

Regarding `O=C1CSC(c2ccc(-c3ccnc4ccccc34)cc2)N1c1ccccn1` (stereo not given), the inhibition (in the assay on Escherichia coli; in assay [1]) was less than 50% in each case. This molecule displayed an inhibition at 250 µM in the assay on Hepatitis C virus [2] of 62.2%.

Consider `O=C1CSC(c2c(Cl)cccc2Cl)N1c1nc(-c2ccccc2)cc(-c2ccccc2)n1` (stereo not given), for which the inhibition (in the assay with Escherichia coli; in assay [1]) was less than 50% in each case. This molecule returned an inhibition at 250 µM with Hepatitis C virus [2] of 73.1%.

As to `CC1SC(c2c(Cl)cccc2Cl)N(Cc2cccnc2)C1=O` (stereo not given), the inhibition (in the assay with Escherichia coli; in assay [1]) was less than 50% in each case. Further, the inhibition at 250 µM in the assay with Hepatitis C virus [2] came to 95.6%. In addition, it took 41.8 µM to reach half-maximal inhibition in the assay with Hepatitis C virus [3] (IC50).

Turning to `CCc1nnc(N2C(=O)CSC2c2c(F)cccc2F)s1` (stereo not given), the inhibition in assay [1] is less than 50%.

Turning to `CN(C)c1ccc(C2SCC(=O)N2c2ccccn2)cc1` (stereo not given), the inhibition (in the assay on Escherichia coli; in assay [1]) was less than 50% in each case. In addition, 250 µM produced 76.4% inhibition with Hepatitis C virus [2].

For `Cc1cc(C(F)(F)F)nc(N2C(=O)CSC2c2c(Br)cccc2Br)n1` (stereo not given), the inhibition (with Escherichia coli; in assay [1]) was less than 50% in each case. Moreover, in the assay on Hepatitis C virus [2], testing at 250 µM gave an inhibition of 76.3%.

For `Cc1cc(C(F)(F)F)nc(N2C(=O)CSC2c2c(F)cccc2Cl)n1` (stereo not given), the inhibition (with Escherichia coli; in assay [1]) was less than 50% in each case. The same molecule displayed an inhibition at 250 µM with Hepatitis C virus [2] of 63.6%.

Take `Cc1cccc(N2C(=O)CSC2c2ccc(-c3cccnc3)cc2)n1` (stereo not given): the inhibition (with Escherichia coli; in assay [1]) was less than 50% throughout. For the same molecule, at 250 µM the inhibition with Hepatitis C virus [2] was 64.2%.

Turning to `O=C1CSC2(CCN(Cc3ccccc3)CC2)N1c1ccccn1`, the inhibition (with Escherichia coli; in assay [1]) was less than 50% in each case. In addition, the inhibition at 250 µM with Hepatitis C virus [2] was 85.6%. In addition, in the assay with Hepatitis C virus [3], the IC50 was 71.9 µM.

Regarding `O=C1CSC(c2c(Cl)cccc2Cl)N1Cc1cccnc1` (stereo not given), the inhibition (in the assay with Escherichia coli; in assay [1]) was less than 50% in each case. Further, 250 µM produced 75.6% inhibition in the assay on Hepatitis C virus [2].

On to `CC1SC(c2c(Cl)cccc2Cl)N(c2ccccn2)C1=O` (stereo not given), for which the inhibition (with Escherichia coli; in assay [1]) was less than 50% each time. The inhibition at 250 µM with Hepatitis C virus [2] stood at 73%.

The molecule `COc1cc(O)c2c(c1)oc(=O)c1c3cc(O)c(O)cc3oc21` [WEDELOLACTONE] came in with an IC50 with Hepatitis C virus [3] of 36.1 µM.

Turning to `Cc1cc(-c2ccccc2)nc(N2C(=O)CSC2c2c(F)cccc2Cl)n1` (stereo not given), the inhibition (in the assay with Escherichia coli; in assay [1]) was less than 50% in each case. In addition, at 250 µM the inhibition in the assay with Hepatitis C virus [2] was 65.5%.

For the molecule `O=C1CSC(c2c(Cl)cccc2Cl)N1c1nc(-c2ccccc2)cc(C(F)(F)F)n1` (stereo not given), the inhibition (in the assay on Escherichia coli; in assay [1]) was less than 50% in each case. In addition, 250 µM produced 66.4% inhibition in the assay on Hepatitis C virus [2].

Take `O=C1CSC(c2ccc(F)cc2)N1c1ccccn1` (stereo not given): the inhibition (in the assay with Escherichia coli; in assay [1]) was less than 50% each time. In the assay with Hepatitis C virus [2], at 250 µM the inhibition was 98%. For the same molecule, inhibition with Hepatitis C virus [3] was half-maximal at 31.9 µM (IC50).

Consider `O=C1CSC(c2c(Cl)cccc2Cl)N1Cc1ccco1` (stereo not given), for which the inhibition (in the assay on Escherichia coli; in assay [1]) was less than 50% each time. The inhibition at 250 µM with Hepatitis C virus [2] was found to be 72.3%.

In the case of `O=C1CSC(c2c(F)cccc2Cl)N1c1ccc2ccccc2n1` (stereo not given), the inhibition (in the assay on Escherichia coli; in assay [1]) was less than 50% in each case. This molecule registered an inhibition at 250 µM in the assay with Hepatitis C virus [2] of 60%.

As for `O=C1CSC(c2c(F)cccc2Cl)N1c1nc(-c2ccccc2)cc(-c2ccccc2)n1` (stereo not given), the inhibition (in the assay on Escherichia coli; in assay [1]) was less than 50% in each case. In addition, in the assay with Hepatitis C virus [2], the inhibition at 250 µM worked out at 70.6%.

For the molecule `Cc1cccc(N2C(=O)CSC2c2ccc(N(C)C)cc2)n1` (stereo not given), the inhibition (in the assay with Escherichia coli; in assay [1]) was less than 50% throughout. Besides, the inhibition at 250 µM in the assay on Hepatitis C virus [2] was found to be 84.7%. Moreover, the midpoint of inhibition in the assay on Hepatitis C virus [3], the IC50, lay at 79.4 µM.

For `O=C(NN1C(=O)CSC1c1ccccc1F)c1cc(-c2ccc(F)cc2F)ccc1O` (stereo not given), the inhibition in assay [1] was less than 50%. Further, testing at 250 µM in the assay on Hepatitis C virus [2] gave an inhibition of 92.4%. In addition, the IC50 in the assay on Hepatitis C virus [3] was found to be 48 µM.

As to `O=C1CSC(c2c(F)cccc2F)N1c1nc(-c2ccccc2)cc(-c2ccccc2)n1` (stereo not given), the inhibition (in the assay on Escherichia coli; in assay [1]) was less than 50% each time. The inhibition at 250 µM with Hepatitis C virus [2] came to 73.3%.

On to `Cc1cc(C(F)(F)F)nc(N2C(=O)CSC2c2c(Cl)cccc2Cl)n1` (stereo not given), for which the inhibition (in the assay with Escherichia coli; in assay [1]) was less than 50% in each case. Moreover, testing at 250 µM with Hepatitis C virus [2] gave an inhibition of 72.1%.
